Each structure is given as a SMILES string. Calls of active or inactive are those of the source.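 How the source made its calls: active means concentration giving half-maximal inhibition of the luciferase signal, from the fitted curve, at 5 µM or lower; inactive means half-inhibition concentration above 5 µM.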

Chain of Nuclear receptor subfamily 5 group A member 2 (Homo sapiens) (O00482 whole entry, looked up): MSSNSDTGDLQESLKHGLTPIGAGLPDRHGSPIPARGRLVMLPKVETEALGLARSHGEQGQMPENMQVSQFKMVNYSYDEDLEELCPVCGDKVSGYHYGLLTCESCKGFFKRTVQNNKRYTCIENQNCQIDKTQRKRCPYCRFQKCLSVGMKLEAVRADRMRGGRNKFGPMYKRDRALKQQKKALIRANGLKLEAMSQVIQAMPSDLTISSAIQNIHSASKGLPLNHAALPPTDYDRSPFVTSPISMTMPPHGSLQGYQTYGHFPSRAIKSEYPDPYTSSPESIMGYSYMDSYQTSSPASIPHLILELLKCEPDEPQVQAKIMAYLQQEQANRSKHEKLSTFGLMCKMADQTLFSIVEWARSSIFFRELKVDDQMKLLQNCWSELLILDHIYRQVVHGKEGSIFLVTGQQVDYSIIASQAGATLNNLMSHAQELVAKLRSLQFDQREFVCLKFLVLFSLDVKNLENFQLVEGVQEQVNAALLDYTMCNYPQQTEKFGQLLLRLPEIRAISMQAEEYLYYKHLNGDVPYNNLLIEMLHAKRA

One test addresses Nuclear receptor subfamily 5 group A member 2 (Homo sapiens) (UniProt O00482). Briefly: LRH1 inhibitors, concentration-response, dose response, cell-based, HEK293T, Cyp19 aromatase-luciferase, luminescence, powder samples (AID 488782). The following applies: HEK293T LRH1 Cyp19-luciferase reporter, 20 h. The method in brief:
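Controls: DMSO vehicle wells; Assay system: HEK293T cells carrying LRH1 plus Cyp19-luciferase reporter; Detection: luminescence from luciferase reporter; Replicates: triplicate; Schedule: bulk transfection 24 h before replating, compound exposure 20 h; Measure: IC50 from sigmoidal fit of DMSO-normalized inhibition.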
A general note: In a reporter assay the amount or activity of a reporter protein is the signal.
As for `CCn1c(=O)cc(N2CCN(c3cccc(C(F)(F)F)c3)CC2)[nH]c1=O`, the IC50 (in general, the concentration needed to halve the response being measured) is 1000 nM.
On to `O=c1cc(N2CCN(c3cccc(C(F)(F)F)c3)CC2)[nH]c(=O)n1C1CCCCC1`, for which the IC50 is 320 nM.
In the case of `O=c1cc(N2CCN(c3ccccc3)CC2)[nH]c(=O)n1C1CCCCC1`, the half-maximal inhibitory concentration (IC50) was 2600 nM.
With `CCn1c(=O)cc(N2CCN(c3cccc(Cl)c3)CC2)[nH]c1=O`, the half-inhibitory concentration (IC50) is 4200 nM.
In the case of `CC(C)Cn1c(=O)cc(N2CCN(c3cccc(C(F)(F)F)c3)CC2)[nH]c1=O`, the 50% inhibitory concentration (IC50) was 110 nM.
Turning to `O=c1cc(N2CCN(c3nc(-c4ccccc4)ns3)CC2)[nH]c(=O)n1C1CCCCC1`, the IC50 is 4800 nM.
The same measure, in the same setting: to `O=c1cc(N2CCN(c3cccc(Cl)c3Cl)CC2)[nH]c(=O)n1C1CCCCC1` belongs 430 nM.
With `O=c1cc(N2CCN(C3CCCCC3)CC2)[nH]c(=O)n1C1CCCCC1`, the IC50 was 921 nM.
Regarding `O=c1cc(N2CCN(c3ccnc4cc(Cl)ccc34)CC2)[nH]c(=O)n1C1CCCCC1`, the 50% inhibitory concentration (IC50) is 4000 nM.
In the case of `C=CCn1c(=O)cc(N2CCN(c3cccc(C(F)(F)F)c3)CC2)[nH]c1=O`, the IC50 was 570 nM.
Take `O=c1cc(N2CCN(c3cccc(Cl)c3)CC2)[nH]c(=O)n1C1CCCCC1`: the IC50 was 3700 nM.
Turning to `O=c1cc(N2CCN(c3cccc(Cl)n3)CC2)[nH]c(=O)n1C1CCCCC1`, the half-inhibitory concentration (IC50) was 538 nM.
As for `Cn1c(=O)cc(N2CCN(c3cccc(Cl)c3)CC2)[nH]c1=O`, the IC50 is 1100 nM.

Still in this test, the particulars now being: HEK293T LRH1 Cyp19-luciferase reporter, 20 h, at 10 µM (top of the series).
`O=c1cc(N2CCN(Cc3ccc(Cl)cc3)CC2)[nH]c(=O)n1C1CCCCC1`: the “fold change, lower = inhibition” value was “inactive”.
